Assays:
Scribble PDZ1 domain = assay: X-ray crystal structure of Scribble PDZ1/SGEF-PDZpeptide complex; assay type: binding, human; details: 1.1 Å, PDB ID 6MYE
Xenopus embryos = assay: Junctional localization in gastrula-stage embryos; assay type: in vivo, Xenopus laevis; details: live confocal, mNeon-tagged
Method in brief: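 Embryos were microinjected in the animal hemisphere with mRNAs, either at the two-cell stage (each cell twice) or at the four-cell stage (once). They were raised to gastrula stage (10.5–12) and live-imaged by confocal. mNeon-tagged protein was coexpressed with BFP-ZO-1 (tight junction marker) and PLEKHA7-mCherry (adherens junction marker), and the junctional-to-cytosolic intensity ratio was quantified.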

Dlg1 = assay: Coimmunoprecipitation of SGEF constructs with GFP-Dlg1, HEK293FT lysates; assay type: binding, Mouse; details: GFP-trap nanobodies, WB
Method in brief: (§1)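 HEK293FT cells were co-transfected by calcium phosphate; medium was changed at 24 h and cells harvested at 48 h. Lysis was in Tris-HCl pH 7.4, MgCl2, 150 mM NaCl, 1% Triton X-100 and protease inhibitors. Equal protein was incubated with GFP-Trap beads for 1 h at 4°C, washed four times, then immunoblotted with anti-GFP and anti-myc (or anti-His).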

Scribble = assay: Coimmunoprecipitation of SGEF constructs with GFP-Scribble, HEK293FT lysates; assay type: binding, Human; details: GFP-trap nanobodies, WB
SGEF = assay: Coimmunoprecipitation of Dlg1 constructs with SGEF, HEK293FT lysates; assay type: binding, Human; details: WB
Method in brief: as §1

| Molecule | interaction with Dlg1 (Dlg1) | interaction with Scribble (Scribble) | other results |
| --- | --- | --- | --- |
| ac-KPNGLLITDFPVEDCONH2 [SGEF-PDZpeptide] |  |  | accessible surface area covered by peptide (Scribble PDZ1 domain): ~500 Å^2; binding register in the PDZ pockets (Scribble PDZ1 domain): novel interactions through pockets near the α1 helix in Scribble PDZ1 (S+1 pocket), which accommodate the P+1 Pro in SGEF; residues of peptide interacting with Scribble PDZ domain (Scribble PDZ1 domain): 11 residues |
| mNeon-RhoG: mNeon-tagged small GTPase RhoG, 1–191 |  |  | localization at apical junctional complex (Xenopus embryos): more broadly localized along the lateral membrane |
| SGEF ΔETNV: SGEF with deletion of the PBM, 1–867 (protein, left off: myc (inferred from the legends of Figures 1 and 2), end not stated, kept) MDGESEVDFSSNSITPLWRRRSIPQPHQVLGRSKPRPQSYQSPNGLLITDFPVEDGGTLLAAQIPAQVPTASDSRTVHRSPLLLGAQRRAVANGGTASPEYRAASPRLRRPKSPKLPKAVPGGSPKSPANGAVTLPAPPPPPVLRPPRTPNAPAPCTPEEDLTGLTASPVPSPTANGLAANNDSPGSGSQSGRKAKDPERGLFPGPQKSSSEQKLPLQRLPSQENELLENPSVVLSTNSPAALKVGKQQIIPKSLASEIKISKSNNQNVEPHKRLLKVRSMVEGLGGPLGHAGEESEVDNDVDSPGSLRRGLRSTSYRRAVVSGFDFDSPTSSKKKNRMSQPVLKVVMEDKEKFSSLGRIKKKMLKGQGTFDGEENAVLYQNYKEKALDIDSDEESEPKEQKSDEKIVIHHKPLRSTWSQLSAVKRKGLSQTVSQEERKRQEAIFEVISSEHSYLLSLEILIRMFKNSKELSDTMTKTERHHLFSNITDVCEASKKFFIELEARHQNNIFIDDISDIVEKHTASTFDPYVKYCTNEVYQQRTLQKLLATNPSFKEVLSRIESHEDCRNLPMISFLILPMQRVTRLPLLMDTICQKTPKDSPKYEVCKRALKEVSKLVRLCNEGARKMERTEMMYTINSQLEFKIKPFPLVSSSRWLVKRGELTAYVEDTVLFSRRTSKQQVYFFLFNDVLIITKKKSEESYNVNDYSLRDQLLVESCDNEELNSSPGKNSSTMLYSRQSSASHLFTLTVLSNHANEKVEMLLGAETQSERARWITALGHSSGKPPADRTSLTQVEIVRSFTAKQPDELSLQVADVVLIYQRVSDGWYEGERLRDGERGWFPMECAKEITCQATIDKNVERMGRLLGL | still interacted efficiently with Dlg1 | no effect on the ability of SGEF to bind to Scribble |  |
| 414–871: C-terminal half of SGEF: DH-PH domain, SH3 domain and PBM (protein, UniProt Q96DR7 414-871, looked up, fragment) LRSTWSQLSAVKRKGLSQTVSQEERKRQEAIFEVISSEHSYLLSLEILIRMFKNSKELSDTMTKTERHHLFSNITDVCEASKKFFIELEARHQNNIFIDDISDIVEKHTASTFDPYVKYCTNEVYQQRTLQKLLATNPSFKEVLSRIESHEDCRNLPMISFLILPMQRVTRLPLLMDTICQKTPKDSPKYEVCKRALKEVSKLVRLCNEGARKMERTEMMYTINSQLEFKIKPFPLVSSSRWLVKRGELTAYVEDTVLFSRRTSKQQVYFFLFNDVLIITKKKSEESYNVNDYSLRDQLLVESCDNEELNSSPGKNSSTMLYSRQSSASHLFTLTVLSNHANEKVEMLLGAETQSERARWITALGHSSGKPPADRTSLTQVEIVRSFTAKQPDELSLQVADVVLIYQRVSDGWYEGERLRDGERGWFPMECAKEITCQATIDKNVERMGRLLGLETNV | showed no binding |  |  |
| SGEF 228–871: SGEF deletion mutant, binds to Dlg1 but not to Scribble (protein, left off: myc (inferred from the legends of Figures 1 and 2), end not stated, kept) LENPSVVLSTNSPAALKVGKQQIIPKSLASEIKISKSNNQNVEPHKRLLKVRSMVEGLGGPLGHAGEESEVDNDVDSPGSLRRGLRSTSYRRAVVSGFDFDSPTSSKKKNRMSQPVLKVVMEDKEKFSSLGRIKKKMLKGQGTFDGEENAVLYQNYKEKALDIDSDEESEPKEQKSDEKIVIHHKPLRSTWSQLSAVKRKGLSQTVSQEERKRQEAIFEVISSEHSYLLSLEILIRMFKNSKELSDTMTKTERHHLFSNITDVCEASKKFFIELEARHQNNIFIDDISDIVEKHTASTFDPYVKYCTNEVYQQRTLQKLLATNPSFKEVLSRIESHEDCRNLPMISFLILPMQRVTRLPLLMDTICQKTPKDSPKYEVCKRALKEVSKLVRLCNEGARKMERTEMMYTINSQLEFKIKPFPLVSSSRWLVKRGELTAYVEDTVLFSRRTSKQQVYFFLFNDVLIITKKKSEESYNVNDYSLRDQLLVESCDNEELNSSPGKNSSTMLYSRQSSASHLFTLTVLSNHANEKVEMLLGAETQSERARWITALGHSSGKPPADRTSLTQVEIVRSFTAKQPDELSLQVADVVLIYQRVSDGWYEGERLRDGERGWFPMECAKEITCQATIDKNVERMGRLLGLETNV | able to bind efficiently to Dlg1 | unable to bind | localization at apical junctional complex (Xenopus embryos): predominantly cytosolic, with only a small fraction still targeted to junctions |
| Dlg1 C-terminal construct: C-terminal half of Dlg1 comprising the SH3 and GUK domains (protein, left off: GFP (inferred from the legend of Figure 2), end not stated, kept) KRSLYVRALFDYDKTKDSGLPSQGLNFKFGDILHVINASDDEWWQARQVTPDGESDEVGVIPSKRRVEKKERARLKTVKFNSKTRDKGEIPDDMGSKGLKHVTSNASDSESSYRGQEEYVLSYEPVNQQEVNYTRPVIILGPMKDRINDDLISEFPDKFGSCVPHTTRPKRDYEVDGRDYHFVTSREQMEKDIQEHKFIEAGQYNNHLYGTSVQSVREVAEKGKHCILDVSGNAIKRLQIAQLYPISIFIKPKSMENIMEMNKRLTEEQARKTFERAMKLEQEFTEHFTAIVQGDTLEDIYNQVKQIIEEQSGSYIWVPAKEKL |  |  | interaction with SGEF (SGEF): able to bind efficiently to SGEF |
| SGEF 1–350: SGEF deletion mutant 1–350 (protein, left off: myc (inferred from the legend of Figure 2), end not stated, kept) MDGESEVDFSSNSITPLWRRRSIPQPHQVLGRSKPRPQSYQSPNGLLITDFPVEDGGTLLAAQIPAQVPTASDSRTVHRSPLLLGAQRRAVANGGTASPEYRAASPRLRRPKSPKLPKAVPGGSPKSPANGAVTLPAPPPPPVLRPPRTPNAPAPCTPEEDLTGLTASPVPSPTANGLAANNDSPGSGSQSGRKAKDPERGLFPGPQKSSSEQKLPLQRLPSQENELLENPSVVLSTNSPAALKVGKQQIIPKSLASEIKISKSNNQNVEPHKRLLKVRSMVEGLGGPLGHAGEESEVDNDVDSPGSLRRGLRSTSYRRAVVSGFDFDSPTSSKKKNRMSQPVLKVVMED | able to bind to Dlg1 |  |  |
| Gly 45 residue for Pro: SGEF with Gly 45 replaced by Pro (protein, UniProt Q96DR7 1-871, looked up, variant G45P) Rho guanine nucleotide …: MDGESEVDFSSNSITPLWRRRSIPQPHQVLGRSKPRPQSYQSPNPLLITDFPVEDGGTLLAAQIPAQVPTASDSRTVHRSPLLLGAQRRAVANGGTASPEYRAASPRLRRPKSPKLPKAVPGGSPKSPANGAVTLPAPPPPPVLRPPRTPNAPAPCTPEEDLTGLTASPVPSPTANGLAANNDSPGSGSQSGRKAKDPERGLFPGPQKSSSEQKLPLQRLPSQENELLENPSVVLSTNSPAALKVGKQQIIPKSLASEIKISKSNNQNVEPHKRLLKVRSMVEGLGGPLGHAGEESEVDNDVDSPGSLRRGLRSTSYRRAVVSGFDFDSPTSSKKKNRMSQPVLKVVMEDKEKFSSLGRIKKKMLKGQGTFDGEENAVLYQNYKEKALDIDSDEESEPKEQKSDEKIVIHHKPLRSTWSQLSAVKRKGLSQTVSQEERKRQEAIFEVISSEHSYLLSLEILIRMFKNSKELSDTMTKTERHHLFSNITDVCEASKKFFIELEARHQNNIFIDDISDIVEKHTASTFDPYVKYCTNEVYQQRTLQKLLATNPSFKEVLSRIESHEDCRNLPMISFLILPMQRVTRLPLLMDTICQKTPKDSPKYEVCKRALKEVSKLVRLCNEGARKMERTEMMYTINSQLEFKIKPFPLVSSSRWLVKRGELTAYVEDTVLFSRRTSKQQVYFFLFNDVLIITKKKSEESYNVNDYSLRDQLLVESCDNEELNSSPGKNSSTMLYSRQSSASHLFTLTVLSNHANEKVEMLLGAETQSERARWITALGHSSGKPPADRTSLTQVEIVRSFTAKQPDELSLQVADVVLIYQRVSDGWYEGERLRDGERGWFPMECAKEITCQATIDKNVERMGRLLGLETNV |  | abolished the interaction |  |
| T49A (protein, UniProt Q96DR7 1-871, looked up, variant T49A) Rho guanine nucleotide …: MDGESEVDFSSNSITPLWRRRSIPQPHQVLGRSKPRPQSYQSPNGLLIADFPVEDGGTLLAAQIPAQVPTASDSRTVHRSPLLLGAQRRAVANGGTASPEYRAASPRLRRPKSPKLPKAVPGGSPKSPANGAVTLPAPPPPPVLRPPRTPNAPAPCTPEEDLTGLTASPVPSPTANGLAANNDSPGSGSQSGRKAKDPERGLFPGPQKSSSEQKLPLQRLPSQENELLENPSVVLSTNSPAALKVGKQQIIPKSLASEIKISKSNNQNVEPHKRLLKVRSMVEGLGGPLGHAGEESEVDNDVDSPGSLRRGLRSTSYRRAVVSGFDFDSPTSSKKKNRMSQPVLKVVMEDKEKFSSLGRIKKKMLKGQGTFDGEENAVLYQNYKEKALDIDSDEESEPKEQKSDEKIVIHHKPLRSTWSQLSAVKRKGLSQTVSQEERKRQEAIFEVISSEHSYLLSLEILIRMFKNSKELSDTMTKTERHHLFSNITDVCEASKKFFIELEARHQNNIFIDDISDIVEKHTASTFDPYVKYCTNEVYQQRTLQKLLATNPSFKEVLSRIESHEDCRNLPMISFLILPMQRVTRLPLLMDTICQKTPKDSPKYEVCKRALKEVSKLVRLCNEGARKMERTEMMYTINSQLEFKIKPFPLVSSSRWLVKRGELTAYVEDTVLFSRRTSKQQVYFFLFNDVLIITKKKSEESYNVNDYSLRDQLLVESCDNEELNSSPGKNSSTMLYSRQSSASHLFTLTVLSNHANEKVEMLLGAETQSERARWITALGHSSGKPPADRTSLTQVEIVRSFTAKQPDELSLQVADVVLIYQRVSDGWYEGERLRDGERGWFPMECAKEITCQATIDKNVERMGRLLGLETNV |  | completely abolish the interaction |  |

— publication PMC6683736 (The Journal of Cell Biology, 2019)
